Measurements from ChEMBL document CHEMBL1955823, “Imidazo[1,2-a]pyrazines as novel PI3K inhibitors” (Bioorg Med Chem Lett, 2012).

Tests used:
[1] = target: T1, PI3-kinase p110-alpha/p85-alpha (Homo sapiens, UniProt P42336); assay: Inhibition of PI3K p110alpha/p85alpha; format: protein-complex assay
Method in brief: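 Biochemical kinase assay following the kit manufacturer's protocol with a modified kinase buffer (50 mM HEPES pH 7.5, 3 mM MgCl2, 100 mM NaCl, 1 mM EGTA, 0.04% CHAPS, 2 mM TCEP, 0.01 mg/ml BGG); 10 nM enzyme; ATP 50 µM; values are averages of two independent experiments, each in duplicate.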

[2] = target: T1, PI3-kinase p110-alpha/p85-alpha; assay: Inhibition of PI3K p110alpha/p85alpha-mediated AKT1 phosphorylation at Ser473 in human U2OS cells; format: cell-based
Method in brief: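 Endogenous phospho-Akt1 (Ser473) measured in U2OS osteosarcoma cells kept in 0.1% FBS and then serum-stimulated; read-out by cell-based ELISA with femto chemiluminescent substrate.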

CYP2C19 = CYP2C19 (Homo sapiens, UniProt P33261); assay: Inhibition of CYP2C19 at 10 uM; format: ADME
Method in brief: (§1)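 CYP isoform panel (1A2, 2C9, 2C19, 2D6, 3A4); percent inhibition recorded at 10 µM test compound; run in duplicate by an outside contractor.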

[3] = Metabolic stability in human liver microsomes assessed as compound remaining at 1 uM after 30 mins
CYP2C9 = CYP2C9 (Homo sapiens, UniProt P11712); assay: Inhibition of CYP2C9 at 10 uM; format: ADME; method in brief: as §1
CYP1A2 = target: T2, CYP1A2 (Homo sapiens, UniProt P05177); assay: Inhibition of CYP1A2 at 10 uM; format: ADME; method in brief: as §1
T2 sequence (P05177 whole entry): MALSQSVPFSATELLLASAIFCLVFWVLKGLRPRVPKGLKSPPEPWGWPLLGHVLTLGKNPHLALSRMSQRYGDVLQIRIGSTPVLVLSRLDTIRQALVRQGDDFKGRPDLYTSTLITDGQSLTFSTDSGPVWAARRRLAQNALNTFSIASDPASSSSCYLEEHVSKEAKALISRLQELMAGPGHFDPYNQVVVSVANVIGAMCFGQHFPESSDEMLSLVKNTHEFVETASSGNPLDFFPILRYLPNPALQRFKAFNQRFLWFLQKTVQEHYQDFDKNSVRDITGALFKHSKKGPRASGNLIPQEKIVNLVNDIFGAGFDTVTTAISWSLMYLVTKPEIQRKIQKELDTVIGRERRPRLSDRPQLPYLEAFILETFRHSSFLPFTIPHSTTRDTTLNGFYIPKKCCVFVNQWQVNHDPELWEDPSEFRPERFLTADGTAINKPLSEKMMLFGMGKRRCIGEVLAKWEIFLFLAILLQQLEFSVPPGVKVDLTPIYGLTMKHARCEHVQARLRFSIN

CYP3A4 = CYP3A4 (Homo sapiens, UniProt P08684); assay: Inhibition of CYP3A4 at 10 uM; format: ADME; method in brief: as §1
CYP2D6 = CYP2D6 (Homo sapiens, UniProt P10635); assay: Inhibition of CYP2D6 at 10 uM; format: ADME; method in brief: as §1
[4] = Metabolic stability in mouse liver microsomes assessed as compound remaining at 1 uM after 30 mins

T1 sequence (P27986 whole entry): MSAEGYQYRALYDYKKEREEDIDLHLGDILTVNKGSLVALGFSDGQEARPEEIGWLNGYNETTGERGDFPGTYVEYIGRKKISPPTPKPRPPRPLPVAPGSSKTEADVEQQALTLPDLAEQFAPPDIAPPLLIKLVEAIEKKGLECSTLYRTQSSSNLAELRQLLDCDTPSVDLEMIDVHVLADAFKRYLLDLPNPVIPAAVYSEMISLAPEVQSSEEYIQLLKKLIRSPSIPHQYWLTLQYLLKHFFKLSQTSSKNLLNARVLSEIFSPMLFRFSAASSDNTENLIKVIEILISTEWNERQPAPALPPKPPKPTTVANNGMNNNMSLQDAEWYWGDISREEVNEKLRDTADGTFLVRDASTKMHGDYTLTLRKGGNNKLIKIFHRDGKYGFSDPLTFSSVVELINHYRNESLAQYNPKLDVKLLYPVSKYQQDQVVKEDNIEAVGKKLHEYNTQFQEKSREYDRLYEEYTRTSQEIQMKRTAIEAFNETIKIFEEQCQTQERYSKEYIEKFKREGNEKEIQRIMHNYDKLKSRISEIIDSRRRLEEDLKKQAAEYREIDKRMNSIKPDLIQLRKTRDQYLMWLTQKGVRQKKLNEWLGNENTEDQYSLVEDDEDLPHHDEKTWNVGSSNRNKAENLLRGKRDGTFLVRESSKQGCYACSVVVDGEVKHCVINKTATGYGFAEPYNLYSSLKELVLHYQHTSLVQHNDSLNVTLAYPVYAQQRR
T1 sequence (P42336 whole entry): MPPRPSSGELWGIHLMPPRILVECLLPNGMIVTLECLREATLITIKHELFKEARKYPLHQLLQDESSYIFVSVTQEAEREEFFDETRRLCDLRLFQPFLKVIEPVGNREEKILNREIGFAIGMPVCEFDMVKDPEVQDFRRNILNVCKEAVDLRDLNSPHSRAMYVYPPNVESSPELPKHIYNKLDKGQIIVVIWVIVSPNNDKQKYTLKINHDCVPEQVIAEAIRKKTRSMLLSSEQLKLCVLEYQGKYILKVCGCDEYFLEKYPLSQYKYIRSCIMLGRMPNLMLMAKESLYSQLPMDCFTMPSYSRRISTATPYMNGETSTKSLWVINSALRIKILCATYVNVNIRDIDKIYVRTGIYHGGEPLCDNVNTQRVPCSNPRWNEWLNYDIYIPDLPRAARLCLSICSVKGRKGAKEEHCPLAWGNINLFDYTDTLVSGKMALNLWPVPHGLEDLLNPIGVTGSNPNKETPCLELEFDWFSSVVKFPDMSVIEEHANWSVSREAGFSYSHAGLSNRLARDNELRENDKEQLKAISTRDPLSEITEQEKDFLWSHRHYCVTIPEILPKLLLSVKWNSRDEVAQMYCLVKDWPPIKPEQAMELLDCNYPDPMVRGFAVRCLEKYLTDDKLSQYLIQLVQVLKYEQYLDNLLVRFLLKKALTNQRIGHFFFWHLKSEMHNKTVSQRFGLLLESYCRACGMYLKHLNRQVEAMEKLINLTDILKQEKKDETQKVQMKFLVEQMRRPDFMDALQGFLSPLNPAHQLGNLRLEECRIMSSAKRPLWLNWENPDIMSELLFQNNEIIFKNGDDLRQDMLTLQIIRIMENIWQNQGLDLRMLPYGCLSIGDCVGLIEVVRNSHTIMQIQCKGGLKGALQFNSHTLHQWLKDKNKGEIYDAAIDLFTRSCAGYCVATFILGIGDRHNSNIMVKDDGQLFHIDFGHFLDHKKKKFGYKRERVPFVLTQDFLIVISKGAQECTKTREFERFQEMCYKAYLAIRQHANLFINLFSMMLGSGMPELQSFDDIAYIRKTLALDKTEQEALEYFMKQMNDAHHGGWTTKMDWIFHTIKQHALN
Sequence of CYP2C9 (P11712 whole entry): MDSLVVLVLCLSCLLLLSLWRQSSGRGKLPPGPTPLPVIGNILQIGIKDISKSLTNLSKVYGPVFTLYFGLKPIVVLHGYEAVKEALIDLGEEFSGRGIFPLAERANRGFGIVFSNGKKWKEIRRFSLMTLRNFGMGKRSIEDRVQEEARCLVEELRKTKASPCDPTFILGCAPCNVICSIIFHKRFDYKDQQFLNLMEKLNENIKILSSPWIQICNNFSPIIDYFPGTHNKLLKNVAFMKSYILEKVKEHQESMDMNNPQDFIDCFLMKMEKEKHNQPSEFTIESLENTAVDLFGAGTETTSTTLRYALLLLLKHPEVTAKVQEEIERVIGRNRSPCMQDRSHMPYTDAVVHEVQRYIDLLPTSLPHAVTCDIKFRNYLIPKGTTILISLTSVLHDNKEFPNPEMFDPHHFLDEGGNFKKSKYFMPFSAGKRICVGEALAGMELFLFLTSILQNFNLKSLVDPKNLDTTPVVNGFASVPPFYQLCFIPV
Sequence of CYP2C19 (P33261 whole entry, canonical isoform): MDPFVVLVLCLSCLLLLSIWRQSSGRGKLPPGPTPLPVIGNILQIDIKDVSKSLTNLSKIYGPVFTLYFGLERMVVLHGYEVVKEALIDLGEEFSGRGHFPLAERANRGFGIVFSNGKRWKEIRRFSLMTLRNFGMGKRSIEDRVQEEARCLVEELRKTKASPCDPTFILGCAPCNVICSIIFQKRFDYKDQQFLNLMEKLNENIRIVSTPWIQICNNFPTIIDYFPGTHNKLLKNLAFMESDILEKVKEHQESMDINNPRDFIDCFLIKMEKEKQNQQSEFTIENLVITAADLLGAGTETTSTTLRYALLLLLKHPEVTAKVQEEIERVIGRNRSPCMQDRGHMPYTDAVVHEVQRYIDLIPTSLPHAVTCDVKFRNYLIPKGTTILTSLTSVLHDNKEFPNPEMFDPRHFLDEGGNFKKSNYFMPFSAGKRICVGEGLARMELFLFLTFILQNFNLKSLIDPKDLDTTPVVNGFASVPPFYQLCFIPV
Sequence of CYP2D6 (P10635 whole entry): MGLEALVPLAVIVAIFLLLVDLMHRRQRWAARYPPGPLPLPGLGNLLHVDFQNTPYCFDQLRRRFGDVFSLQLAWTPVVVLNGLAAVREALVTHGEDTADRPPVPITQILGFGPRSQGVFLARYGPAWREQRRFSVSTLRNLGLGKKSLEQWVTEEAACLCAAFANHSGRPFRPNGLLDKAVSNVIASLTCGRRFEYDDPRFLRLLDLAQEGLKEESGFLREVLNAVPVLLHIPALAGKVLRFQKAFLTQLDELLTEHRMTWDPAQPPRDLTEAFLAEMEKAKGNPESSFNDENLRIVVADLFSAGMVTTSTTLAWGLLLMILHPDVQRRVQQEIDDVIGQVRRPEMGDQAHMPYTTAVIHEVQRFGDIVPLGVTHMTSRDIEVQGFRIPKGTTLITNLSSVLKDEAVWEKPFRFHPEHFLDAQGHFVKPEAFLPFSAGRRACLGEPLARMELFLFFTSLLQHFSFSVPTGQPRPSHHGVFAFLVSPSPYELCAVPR
Sequence of CYP3A4 (P08684 whole entry): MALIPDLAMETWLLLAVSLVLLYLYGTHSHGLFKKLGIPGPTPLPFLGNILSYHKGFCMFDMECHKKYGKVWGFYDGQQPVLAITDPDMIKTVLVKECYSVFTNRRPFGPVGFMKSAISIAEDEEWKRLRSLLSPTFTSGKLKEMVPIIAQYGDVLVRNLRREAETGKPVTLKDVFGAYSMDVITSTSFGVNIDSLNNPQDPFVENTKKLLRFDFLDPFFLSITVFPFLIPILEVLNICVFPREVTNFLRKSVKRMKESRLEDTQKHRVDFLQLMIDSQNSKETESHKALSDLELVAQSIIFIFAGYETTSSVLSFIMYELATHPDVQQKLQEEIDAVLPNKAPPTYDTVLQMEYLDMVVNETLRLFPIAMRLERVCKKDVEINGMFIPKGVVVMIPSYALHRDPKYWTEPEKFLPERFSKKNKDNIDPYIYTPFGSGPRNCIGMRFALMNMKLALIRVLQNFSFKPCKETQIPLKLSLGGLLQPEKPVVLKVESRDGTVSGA

Compound	IC50 [1] [nM]	EC50 [2] [nM]	further results
Oc1cccc(-c2cn3ccnc3c(N3CCOCC3)n2)c1	197		
NC(=O)c1cn2cc(-c3cccc4[nH]ncc34)nc(N3CCOCC3)c2n1	107	138	
COCCNC(=O)c1cn2cc(-c3cccc4[nH]ncc34)nc(N3CCOCC3)c2n1	50	200	inhibition at 10 µM (CYP2C19): < 25%; remaining at 0.5 h, 1 µM [3]: 75%; inhibition at 10 µM (CYP2C9): < 25%; inhibition at 10 µM (CYP1A2): < 25%; inhibition at 10 µM (CYP3A4): < 25%; inhibition at 10 µM (CYP2D6): < 25%; remaining at 0.5 h, 1 µM [4]: 62%
CCNC(=O)c1cn2cc(-c3cccc4[nH]ncc34)nc(N3CCOCC3)c2n1		713	
CN(C)CCNC(=O)c1cn2cc(-c3cccc4[nH]ncc34)nc(N3CCOCC3)c2n1	35	976	
CS(=O)(=O)N1CCN(c2cnc3c(N4CCOCC4)nc(-c4cccc(O)c4)cn23)CC1	526		
CS(=O)(=O)N1CCN(Cc2cc3nc(-c4cccc5[nH]ncc45)nc(N4CCOCC4)c3s2)CC1 [PICTILISIB]			inhibition at 10 µM (CYP2C19): < 25%; inhibition at 10 µM (CYP2C9): < 25%; inhibition at 10 µM (CYP1A2): < 25%; inhibition at 10 µM (CYP3A4): < 25%; inhibition at 10 µM (CYP2D6): < 25%
CN1CCN(Cc2cn3cc(-c4cccc(O)c4)nc(N4CCOCC4)c3n2)CC1	2750		
Oc1cccc(-c2cn3c(N4CCNCC4)cnc3c(N3CCOCC3)n2)c1	897		
CN1CCN(c2cnc3c(N4CCOCC4)nc(-c4cccc(O)c4)cn23)CC1	512		
